Data reported in ChEMBL document CHEMBL1122881, “A dipeptide derived from kainic and L-glutamic acids: a selective antagonist of amino acid induced neuroexcitation with anticonvulsant properties” (1985).

Assays:
Format in all cases: functional
Mus musculus = organism: Mus musculus; assay: Effective dose required to protect mice from picrotoxin-induced seizures
How it was run: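 CD1 mice of either sex (20–30 g), unanaesthetised, received 5 μL of drug in phosphate-buffered saline pH 7.4, or vehicle, icv (1 mm posterior, 1 mm lateral to bregma, 2.6 mm deep). Picrotoxin 3 mg/kg was given iv in the tail vein 10 min later. Stage 5 seizures were scored over 30 min, with at least 8 mice per group, and ED50 was calculated.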

Rattus norvegicus [1] = organism: Rattus norvegicus; assay: Compound (1 mM) to block the increase in the permeability of the neuronal sodium ions in rat striatum slices by excitatory 0.1 M of Quis qulalic acid; settings: in the assay text read “0.1 mM” for “0.1 M”
How it was run: (§1)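 Values are percent of the efflux increase given by the agonist alone (100%), as mean ± standard deviation of at least triplicate experiments. Difference from control was tested by variance analysis.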

Rattus norvegicus [2] = organism: Rattus norvegicus; assay: Compound (1 mM) to block the increase in the permeability of the neuronal sodium ions in rat striatum slices by excitatory 0.1 mM of Kainic Acid.; how it was run: as §1
Rattus norvegicus [3] = organism: Rattus norvegicus; assay: Compound (1 mM) to block the increase in the permeability of the neuronal sodium ions in rat striatum slices by excitatory 0.5 mM of L-GLutamic acid.; how it was run: as §1
Rattus norvegicus [4] = organism: Rattus norvegicus; assay: Compound (1 mM) to block the increase in the permeability of the neuronal sodium ions in rat striatum slices by excitatory 30 uM of N-methyl-D-aspartic acid; how it was run: as §1

With `C=C(C)[C@H]1CN[C@H](C(=O)O)[C@H]1CC(=O)NC(CCC(=O)O)C(=O)O` (stereo not given in full) the ED50 (Mus musculus) was 0.17 µM, the Mean response (Rattus norvegicus [1]) was 69 and the Mean response (Rattus norvegicus [2]) was 84. It also gave a Mean response (Rattus norvegicus [3]) of 90 and a Mean response (Rattus norvegicus [4]) of 16.
